This note sets out measurements from ChEMBL document CHEMBL3774372, “Design, physico-chemical properties and biological evaluation of some new N-[(phenoxy)alkyl]- and N-{2-[2-(phenoxy)ethoxy]ethyl}aminoalkanols as anticonvulsant agents” (Bioorg Med Chem, 2016).

Data set [1] concerns Rattus norvegicus. The data set can be described thus: Anticonvulsant activity in pilocarpine-induced status epilepticus Sprague-Dawley rat model at 100 mg/kg, ip after 2 hrs during post stage 3 seizure. It counts as functional, organism-based. An outline of the steps:
(§1)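 Rats given pilocarpine 50 mg/kg ip and observed to first convulsive seizure (Racine stage 3–5, time zero); test drug then given ip in 0.5% methylcellulose. Efficacy = halting further stage 3–5 convulsive seizures; scored protected/tested, time after first stage 3 seizure.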

In data set [2] the test system is Rattus norvegicus. The data set can be described thus: Anticonvulsant activity in pilocarpine-induced status epilepticus Sprague-Dawley rat model at 100 mg/kg, ip after 1 hr during post stage 3 seizure. It is filed as functional, organism-based. The essentials:
as §1

The test system of data set [3] is Mus musculus. As to the kind of experiment: Anticonvulsant activity in mouse assessed as protection against 6 Hz psychomotor seizure at 50 mg/kg, ip after 0.5 hrs. It is filed as functional, organism-based. An outline of the steps: (§2)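 Suspension in 0.5% methylcellulose given ip to mice; corneal stimulation with 0.2 ms monopolar rectangular pulses at 6 Hz for 3 s from a constant current device, mice restrained then released to observation cage. Protected if normal exploratory behaviour resumed within 10 s of stimulation. Scored as protected/tested, 4 mice per group.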

The subject of data set [4] is Rattus norvegicus. The data set can be described thus: Anticonvulsant activity in rat assessed as protection against maximal electric shock-induced seizures at 30 mg/kg, ip measured after 2 hrs. It counts as functional, organism-based. An outline of the steps:
(§3)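 Rats dosed ip or orally as 0.5% methylcellulose suspension; maximal electroshock at listed time. Protection = abolition of hindlimb tonic extension; 4 rats per group, scored protected/tested.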

Data set [5] concerns Mus musculus. As to the kind of experiment: Anticonvulsant activity in mouse assessed as protection against 6 Hz psychomotor seizure at 20 mg/kg, ip after 2 hrs. It is filed as functional, organism-based. The essentials:
as §2

Data set [6] deals with Rattus norvegicus. The data set can be described thus: Anticonvulsant activity in rat assessed as protection against maximal electric shock-induced seizures at 30 mg/kg, po measured after 1 hr. It counts as functional, organism-based. An outline of the steps:
as §3

Data set [7] deals with Prostacyclin receptor (Homo sapiens) (UniProt P43119). As to the kind of experiment: Displacement of [3H]iloprost from human recombinant Prostanoid IP receptor expressed in HEK293 cells at 10^-5 M. It is filed as cell-based. An outline of the steps:
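Radioligand displacement screen with the test agent at a single 10^-5 M concentration; receptor source and radioligand per target as tabulated (recombinant human cell lines or rat cerebral cortex/urinary bladder).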
Background: Loss of bound radioactivity is the signal in a displacement assay; it reports binding, not function.

Data set [8] relates to Mus musculus. The data set can be described thus: Anticonvulsant activity in mouse assessed as protection against 6 Hz psychomotor seizure at 40 mg/kg, ip after 0.5 hrs. It counts as functional, organism-based. The essentials:
as §2

Data set [9] can be described thus: MRT in CD1 mouse brain at 12.92 mg/kg, ig measured up to 240 mins by LC/ESI-MS/MS analysis. It is filed as ADME, organism-based. The settings on record: po.
The nature of data set [10]: MRT in CD1 mouse plasma at 12.92 mg/kg, ig measured up to 240 mins by LC/ESI-MS/MS analysis. It is filed as ADME, organism-based. To be noted: po.
Data set [11] in a line: MRT in CD1 mouse brain at 1 mg/kg, iv measured up to 240 mins by LC/ESI-MS/MS analysis. It is filed as ADME, organism-based.
Data set [12] concerns Vibrio harveyi. As to the kind of experiment: Mutagenicity in Vibrio harveyi BB7X assessed as number of colonies after 48 hrs (reference value: 15 to 16 no_unit). The settings on record: in vivo. It is filed as ADME, organism-based. The essentials: (§4)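 Vibrio harveyi mutagenicity test: test compound was added to exponentially growing cultures (A600 = 0.1, 30 °C) and grown to OD600 0.3–0.4. Then 5 × 10^6 cells were plated on BOSS agar with neomycin (final 100 µg/mL) and incubated 48 h at 30 °C. Neomycin-resistant colonies were counted. Triplicate; controls were water, DMSO and NQNO 40 ng/mL.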

Data set [13] concerns Mus musculus. The data set can be described thus: AUMC (0 to infinity) in CD1 mouse plasma at 1 mg/kg, iv measured up to 240 mins by LC/ESI-MS/MS analysis. It counts as ADME, organism-based. The settings on record: in vivo, 4 h. The essentials: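 Male CD1 mice fasted overnight, single iv dose 1 mg/kg; sampled at 0, 5, 15, 30, 60, 120 and 240 min (one sample per mouse, four mice per time), under ketamine/xylazine. Heparinized plasma quantified by validated LC/ESI-MS/MS; non-compartmental moment method; AUMC extrapolated to infinity using terminal rate constant from log-linear regression.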

Data set [14] has as its system Mus musculus. The data set can be described thus: Half life in CD1 mouse plasma at 12.92 mg/kg, ig measured up to 240 mins by LC/ESI-MS/MS analysis. To be noted: in vivo, po, 4 h. It is filed as ADME, organism-based.
Data set [15] is described as follows: Tmax in CD1 mouse brain at 12.92 mg/kg, ig measured up to 240 mins by LC/ESI-MS/MS analysis. It counts as ADME, organism-based. To be noted: po.
For data set [16], the system named is Vibrio harveyi. As to the kind of experiment: Antimutagenic activity against Vibrio harveyi BB7X assessed as inhibition of NQNO-induced mutagenicity after 48 hrs. It counts as functional. The essentials:
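V. harveyi cultures grown exponentially to A600 0.1 at 30 °C, exposed to test compound for 15 min, then to NQNO, and grown on to A600 0.3–0.4. 5 × 10⁶ cells plated on BOSS agar with neomycin (100, final). Neomycin-resistant colonies counted after 48 h at 30 °C. Result given as % inhibition of NQNO mutagenicity; three independent repeats.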

A further data set is described as follows: in vitro. To be noted: mouse, liver microsomes. (In general: Liver microsomes are a subcellular fraction often used to study metabolism.)
Data set [17] can be described thus: AUC (0 to infinity) in CD1 mouse brain at 12.92 mg/kg, ig measured up to 240 mins by LC/ESI-MS/MS analysis. It counts as ADME, organism-based. Set-up: dose 12.92 mg/kg, route […], time infinity. The settings on record: po.
A short description of data set [18]: Tmax in CD1 mouse brain at 1 mg/kg, iv measured up to 240 mins by LC/ESI-MS/MS analysis. It is filed as ADME, organism-based.
The subject of data set [19] is Mus musculus. As to the kind of experiment: AUC (0 to infinity) in CD1 mouse plasma at 12.92 mg/kg, ip measured up to 240 mins by LC/ESI-MS/MS analysis. It counts as ADME, organism-based. Set-up: dose 12.92 mg/kg, route intraperitoneal, time infinity. To be noted: in vivo, 4 h.
Data set [20] is described as follows: Absolute bioavailability in CD1 mouse plasma at 12.92 mg/kg, ip measured up to 240 mins by LC/ESI-MS/MS analysis. It counts as ADME, organism-based.
Data set [21] in a line: Ratio of drug level in brain to plasma in CD1 mouse at 12.92 mg/kg, ig administered as single dose measured after 120 mins by LC/ESI-MS/MS analysis. It is filed as ADME, organism-based. To be noted: brain and plasma, po, read-out: BPR.
In data set [22] the test system is Mus musculus. As to the kind of experiment: AUC (0 to infinity) in CD1 mouse plasma at 12.92 mg/kg, ig measured up to 240 mins by LC/ESI-MS/MS analysis. Also noted: dose 12.92 mg/kg, time infinity, route […]. It is filed as ADME, organism-based. The settings on record: in vivo, po, 4 h.
Data set [23] in a line: Ratio of drug level in brain to plasma in CD1 mouse at 12.92 mg/kg, ig administered as single dose measured after 15 mins by LC/ESI-MS/MS analysis. It counts as ADME, organism-based. To be noted: brain and plasma, po, read-out: BPR.
The subject of data set [24] is Vibrio harveyi. The data set can be described thus: Mutagenicity in Vibrio harveyi BB7XM assessed as number of colonies after 48 hrs (reference value: 14 no_unit). It is filed as ADME, organism-based. To be noted: in vivo. An outline of the steps: as §4
Data set [25] relates to Mus musculus. The data set can be described thus: Analgesic activity in mouse assessed as reduction in AUC of formalin-induced licking time during inflammatory phase at 13 mg/kg, ip relative to control. It is filed as functional. An outline of the steps: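 Formalin injected into a mouse hindlimb; total licking time taken as pain intensity. Compound given ip at 13 mg/kg as a suspension in 0.5% methylcellulose; vehicle-only animals served as controls.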

In data set [26] the test system is Vibrio harveyi. As to the kind of experiment: Mutagenicity in Vibrio harveyi BB7M assessed as number of colonies after 48 hrs (reference value: 13 to 14 no_unit). To be noted: in vivo. It counts as ADME, organism-based. An outline of the steps:
as §4

Data set [27] in a line: Ratio of drug level in brain to plasma in CD1 mouse at 12.92 mg/kg, ig administered as single dose measured after 30 mins by LC/ESI-MS/MS analysis. The settings on record: brain and plasma, po, read-out: BPR. It is filed as ADME, organism-based.
The subject of data set [28] is Mus musculus. As to the kind of experiment: Initial plasma concentration in CD1 mouse at 1 mg/kg, iv measured up to 240 mins by LC/ESI-MS/MS. The settings on record: in vivo, 4 h. It counts as ADME, organism-based.

In general, inhibition refers to the relative decrease from the control value, in per cent. As usually defined, the MRT is a mean duration of stay, worked out from the concentration-time curve. A word on the Tmax: it is the time at which the peak concentration occurs. The half-life is how long it takes for the measured level to halve. A higher half-life goes with slow decline. What is called AUC(0-inf) is the area under the concentration-time curve extrapolated to infinity. Higher therefore signals high exposure. A word on the AUC: it is concentration integrated over time. Low values mean less exposure, high ones more exposure. As a reminder, the bioavailability is dose-corrected exposure relative to a reference, in per cent. Lower therefore signals poor availability. By inhibition in vivo is commonly meant how much of the control response was suppressed.

The source made the active and inactive calls. The calls are words filed in the database; no cut-off is given here.

Prostacyclin receptor (Homo sapiens), sequence (P43119 whole entry): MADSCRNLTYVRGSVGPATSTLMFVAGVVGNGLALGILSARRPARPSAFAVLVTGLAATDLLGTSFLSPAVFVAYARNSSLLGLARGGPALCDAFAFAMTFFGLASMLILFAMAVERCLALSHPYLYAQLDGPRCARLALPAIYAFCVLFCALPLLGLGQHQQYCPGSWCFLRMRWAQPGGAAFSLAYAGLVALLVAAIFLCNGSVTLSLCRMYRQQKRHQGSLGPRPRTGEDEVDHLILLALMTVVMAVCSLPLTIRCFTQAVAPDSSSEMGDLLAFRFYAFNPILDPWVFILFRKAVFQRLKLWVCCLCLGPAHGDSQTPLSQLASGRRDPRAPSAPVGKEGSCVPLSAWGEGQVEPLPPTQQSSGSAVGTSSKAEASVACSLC

Take `Cc1cccc(C)c1OCCOCCN[C@H](C)CO`: the outcome in the data set with Rattus norvegicus [1] and in the data set on Rattus norvegicus [2] was inactive. Also, the outcome in the data set with Mus musculus [3] was Active.
On to `Cc1cccc(C)c1OCCOCCN[C@@H](C)CO`, for which the outcome with Rattus norvegicus [4], with Mus musculus [5] and in the data set with Rattus norvegicus [6] was inactive. For the same compound, the inhibition in [7] is -6%. Besides, in the data set with Mus musculus [8], the outcome was Active.
With `Cc1cccc(C)c1OCCOCCN[C@H](C)CO.Cl`, the MRT is 73.8 min in data set [9], 40.3 min in data set [10] and 50.1 min in [11]. In addition, the Activity with Vibrio harveyi [12] amounted to 25; in the data set on Vibrio harveyi [24], 18; with Vibrio harveyi [26], 22. In the data set on Mus musculus [13], this compound registered an AUMC of 956 ng·h²/mL. The compound further registered a t1/2 with Mus musculus [14] of 29.1 min. Also, the Tmax in data set [15] and in data set [18] was 5 min each time. For the same compound, in the data set on Vibrio harveyi [16], the “inhibition (INH)” value turned out to be 7%. The compound also registered a half-life at 20 µM in “in vitro” of 37 min. The AUC(0-inf) in data set [17] is 1220 µg·h/mL. In addition, the AUC turned out to be 0.903 µg·h/mL with Mus musculus [19] and 0.396 µg·h/mL in the data set with Mus musculus [22]. The compound further returned a bioavailability in data set [20] of 6.78%. In addition, the Kp at 2 h in [21] amounted to 3.18. For the same compound, in [23], the Kp at […] stood at 2.67. In addition, the inhibition in vivo at 13 mg/kg in the data set on Mus musculus [25] was found to be 81.1%. Moreover, the Kp at 0.5 h in [27] turned out to be 2.12. Further, in the data set with Mus musculus [28], the C0 was 2200 ng/mL.
